# Assay results gathered from unrelated publications.
# Lines come from different studies, so protocols differ.
# Target: Serine/threonine-protein kinase Nek3 (NEK3, Homo sapiens, UniProt P51956)
# One construct used (P51956 1-506): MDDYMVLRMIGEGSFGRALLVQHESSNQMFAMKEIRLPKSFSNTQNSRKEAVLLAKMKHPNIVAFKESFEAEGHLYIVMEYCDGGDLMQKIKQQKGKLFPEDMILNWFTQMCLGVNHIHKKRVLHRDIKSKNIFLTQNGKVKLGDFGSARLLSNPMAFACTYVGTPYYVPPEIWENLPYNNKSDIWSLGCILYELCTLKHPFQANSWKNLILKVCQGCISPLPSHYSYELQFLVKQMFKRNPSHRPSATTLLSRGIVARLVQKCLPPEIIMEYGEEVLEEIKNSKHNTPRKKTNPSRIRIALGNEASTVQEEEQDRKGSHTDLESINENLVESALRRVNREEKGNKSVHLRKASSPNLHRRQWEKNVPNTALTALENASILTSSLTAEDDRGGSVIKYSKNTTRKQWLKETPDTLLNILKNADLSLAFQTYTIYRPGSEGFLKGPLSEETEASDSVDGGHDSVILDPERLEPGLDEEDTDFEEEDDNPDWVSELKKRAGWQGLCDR
Structure (SMILES),assay,setting,remaining binding
CC(C)CC(=O)N1CCc2nc(-c3ccc(Br)cc3)nc(N(C)Cc3ccccc3)c2C1,"cell-free assay, competition with immobilised ligand",0.1 µM,100%
N[C@@H]1CCN(c2nccc(-c3cnn4ncccc34)n2)C1,binding,1 µM,95%
c1cncc(-c2cccc(Nc3nccc(NC4CCCCC4)n3)c2)c1,"binding, competition with immobilised ligand",10 µM,56%
FC(F)(F)Oc1cccc(-c2cnc3ccc(-c4ccncc4)nn23)c1,"cell-free assay, competition with immobilised ligand",5 µM,73%
O=C(NCC1CCOCC1)c1n[nH]cc1NC(=O)c1c(F)cccc1F,"binding, competition with immobilised ligand",1 µM,66%
C[C@@H]1CCN(c2nccc(-c3cnn4ncccc34)n2)C1,binding,1 µM,81%
O=C(c1ccc(Nc2ncc(Cl)c(-c3ccc(Cl)s3)n2)cc1)N1CCC(N2CCCC2)CC1,"binding, competition with immobilised ligand",1 µM,0.45%
COc1ncc2cc3ccccc3nc2c1C#N,"cell-free assay, competition with immobilised ligand",5 µM,100%
CCCOc1ccc([C@@H]2[C@@H](C(=O)O)[C@H](c3ccc4c(c3)OCO4)CN2CC(=O)Nc2c(CC)cccc2CC)cc1,"cell-free assay, competition with immobilised ligand",1 µM,100%
COc1cnc(Nc2cccc(S(N)(=O)=O)c2)nc1N1CCN(c2ccccc2)C(=O)C1,"binding, competition with immobilised ligand",1 µM,30%
c1ccc(N2CCN(Cc3nc4ccccc4[nH]3)CC2)nc1,"binding, competition with immobilised ligand",1 µM,100%
CN(CCCC(F)(F)F)c1nccc(-c2cnn3ncccc23)n1,binding,1 µM,100%
O=C(NCCCN1CCOCC1)c1ccc(Nc2nccc(-c3cc4ccccc4s3)n2)cc1,"binding, competition with immobilised ligand",1 µM,2.7%
CN(C)c1nccc(-c2cnn3ncccc23)n1,binding,1 µM,100%
O=C(O)[C@H]1[C@H](Cn2nnc3ccccc3c2=O)CC[C@@H]1C(=O)c1ccc(OCCC2CCOCC2)cc1,"cell-free assay, competition with immobilised ligand",1 µM,86%
F[C@@H]1CCN(c2nccc(-c3cnn4ncccc34)n2)C1,binding,1 µM,90%
Cc1nccc(COC(=O)N2C[C@@H]3[C@@H](CNC(=O)c4ccc5[nH]nnc5c4)[C@@H]3C2)n1,"cell-free assay, competition with immobilised ligand",1 µM,100%
O=C(c1ccc(Nc2ncc(Cl)c(-c3cc4ccccc4s3)n2)cc1)N1CCC(N2CCCC2)CC1,"binding, competition with immobilised ligand",1 µM,1.3%
c1cnn2ncc(-c3ccnc(N4CCC45COC5)n3)c2c1,binding,1 µM,64%
COc1cc(-c2cn(C3CCc4ccccc4N(CC(F)(F)F)C3=O)nn2)ccc1-n1ccc(C)n1 (stereo not drawn),"cell-free assay, competition with immobilised ligand",1 µM,100%
C[C@@H](c1ccc(-n2cnc3c(N)ncnc32)cc1)N1CCc2nn(C)c(Cc3ccccc3)c2C1=O,"binding, competition with immobilised ligand",0.1 µM,30%
